Source: ChEMBL document CHEMBL1123566, “Synthesis and cardiac electrophysiological activity of 2- and 3-[(substituted phenyl)alkyl]quinuclidines. Structure-activity relationships” (1987)
“And” between values parts separate entries of the source, which are not always exact repeats. Equal values may be shown once.

How the values were obtained:
[1] = species on record: Canis familiaris; test: In vitro electrophysiological evaluation in canine cardiac ventricular muscle reported as maximum % change for functional refractory period (FRP) at 0.1-100 uM concentration range; concentration at which it occurred is 100 uM; set-up: species or system Canis lupus familiaris, Muscle tissue
Summary of the method: (§1)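 Canine right ventricle and papillary muscle strips in oxygenated Tyrode's solution, fitted with stimulating and recording electrodes. The extra-stimulus conduction-interval method was adapted for in vitro use. FRP and CT were read from a conduction-interval curve before and after various compound concentrations, and expressed as percent change from control. Compounds were taken from 10 mM deionized-water stock into Tyrode's. Each strip was used once as its own control.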

[2] = species on record: Canis familiaris; test: In vitro electrophysiological evaluation in canine cardiac ventricular muscle reported as maximum % change for conduction time(CT) at 1-100 uM concentration range; concentration at which it occurred is 100 uM; assay type: functional, Canis lupus familiaris, Muscle tissue; summary of the method: as §1
[3] = species on record: Canis familiaris; test: In vitro electrophysiological evaluation in canine cardiac ventricular muscle reported as % change for the functional refractory period (FRP) at 10 uM at concentration range of 0.1-100 uM; set-up: species or system Canis lupus familiaris, Muscle tissue; summary of the method: as §1
[4] = species on record: Canis familiaris; test: In vitro electrophysiological evaluation in canine cardiac ventricular muscle reported as % change for the functional refractory period (FRP) at 10 uM at concentration range of 1-100 uM; set-up: species or system Canis lupus familiaris, Muscle tissue; summary of the method: as §1
[5] = species on record: Canis familiaris; test: In vitro electrophysiological evaluation in canine cardiac ventricular muscle reported as % change for conduction time(CT) at 10 uM at 0.1-100 uM concentration range; Minimal (<10% decrease or increase in CT).; assay type: functional, Canis lupus familiaris, Muscle tissue
[6] = species on record: Canis familiaris; test: In vitro electrophysiological evaluation in canine cardiac ventricular muscle reported as % change for conduction time(CT) at 10 uM at 1-100 uM concentration range; Minimal (<10% decrease or increase in CT).; assay type: functional, Canis lupus familiaris, Muscle tissue
[7] = species on record: Canis familiaris; test: In vitro electrophysiological evaluation in canine cardiac ventricular muscle reported as maximum % change for conduction time(CT) at 0.1-100 uM concentration range; Minimal (<10% decrease or increase in CT).; assay type: functional, Canis lupus familiaris, Muscle tissue; summary of the method: as §1
[8] = species on record: Canis familiaris; test: In vitro electrophysiological evaluation in canine cardiac Purkinje fibres reported as percent change Vmax at 10 uM at concentration range of 1-100 uM; assay type: functional; details: Canis lupus familiaris, Purkinje fiber
Summary of the method: (§2)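 Canine cardiac Purkinje fibres, intracellular microelectrode recording, paced at a basic cycle length of 1 s. APD95 and Vmax read simultaneously. Compound: 10 mM stock in deionized water, diluted into Tyrode's solution, tested over the stated concentration range. Each fibre used once as its own control. Result is % change from control, given at 10 µM or as the maximum with its concentration. M = <10% decrease or an increase in Vmax.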

[9] = species on record: Canis familiaris; test: In vitro electrophysiological evaluation in canine cardiac occurred is 100 uM; assay type: functional; details: Canis lupus familiaris; Heart
[10] = species on record: Canis familiaris; test: In vitro electrophysiological evaluation in canine cardiac ventricular muscle reported as maximum % change for conduction time(CT) at 0.1-100 uM concentration range; concentration at which it occurred is 100 uM; assay type: functional, Canis lupus familiaris, Muscle tissue; summary of the method: as §1
[11] = species on record: Canis familiaris; test: In vitro electrophysiological evaluation in canine cardiac ventricular muscle reported as maximum % change for functional refractory period (FRP) at 1-100 uM concentration range; concentration at which it occurred is 100 uM; set-up: species or system Canis lupus familiaris, Muscle tissue; summary of the method: as §1
[12] = species on record: Canis familiaris; test: In vitro electrophysiological activity in canine cardiac occurred is 10 uM.; assay type: functional, Canis lupus familiaris, Heart
[13] = species on record: Canis familiaris; test: In vitro electrophysiological evaluation in canine cardiac Purkinje fibres reported as % change for action potential duration at 10 uM at 1-100 uM concentration range; assay type: functional, Canis lupus familiaris, Purkinje fiber; summary of the method: as §2
[14] = species on record: Canis familiaris; test: In vitro electrophysiological evaluation in canine cardiac Purkinje fibres reported as % change for action potential duration at a concentration of 10 uM; assay type: functional, Canis lupus familiaris, Purkinje fiber; summary of the method: as §2
[15] = species on record: Canis familiaris; test: In vitro electrophysiological activity in canine cardiac occurred is 100 uM.; assay type: functional, Canis lupus familiaris, Heart
[16] = system: Canis familiaris; test: Conduction time was determined by intraduodenal administration of 10 mg/kg (low dose)of compound in anesthetized dogs. Value was reported for experiment 2; assay type: functional, Canis lupus familiaris
Summary of the method: (§3)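 Anesthetized dogs; compound given intraduodenally, generally as two doses, the second a cumulative (high) dose. LV functional refractory period and conduction time measured 15, 30 and 45 min after dosing; heart rate and blood pressure measured during nonpacing intervals. Values are % change from control, given per individual animal. Active if FRP or CT prolonged by ≥12%.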

[17] = system: Canis familiaris; test: Conduction time was determined by intraduodenal administration of 30 mg/kg (high dose) of compound in anesthetized dogs. Value was reported for experiment 1; assay type: functional, Canis lupus familiaris; summary of the method: as §3
[18] = system: Canis familiaris; test: Heart rate was determined by intraduodenal administration of 30 mg/kg (high dose) of compound in anesthetized dogs. Value was reported for experiment 2; assay type: functional, Canis lupus familiaris; summary of the method: as §3
[19] = system: Canis familiaris; test: Conduction time was determined by intraduodenal administration of 10 mg/kg (low dose) of compound in anesthetized dogs. Value was reported for experiment 1; assay type: functional, Canis lupus familiaris; summary of the method: as §3
[20] = system: Canis familiaris; test: Conduction time was determined by intraduodenal administration of 30 mg/kg (high dose)of compound in anesthetized dogs. Value was reported for experiment 2; assay type: functional, Canis lupus familiaris; summary of the method: as §3
[21] = system: Canis familiaris; test: Heart rate was determined by intraduodenal administration of 30 mg/kg (high dose) of compound in anesthetized dogs. Value was reported for experiment 1; assay type: functional, Canis lupus familiaris; summary of the method: as §3
[22] = system: Canis familiaris; test: Left ventricular refractory period was determined by intraduodenal administration of 10 mg/kg (low dose) of compound in anesthetized dogs. Value was reported for experiment 1; assay type: functional, Canis lupus familiaris, Cardiac ventricle
Summary of the method: (§4)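 Anesthetized dogs received two intraduodenal doses, the second cumulative (low dose/high dose). Left ventricular FRP and CT were measured 15, 30 and 45 min after dosing. Heart rate and mean blood pressure were taken during nonpacing intervals. Values are percent change from control. The vehicle was 5% dextrose in water/tragacanth. Activity was defined as ≥12% prolongation of FRP or CT.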

[23] = system: Canis familiaris; test: Heart rate was determined by intraduodenal administration of 10 mg/kg (low dose) of compound in anesthetized dogs. Value was reported for experiment 1; assay type: functional, Canis lupus familiaris; summary of the method: as §3
[24] = system: Canis familiaris; test: Heart rate was determined by intraduodenal administration of 10 mg/kg (low dose) of compound in anesthetized dogs. Value was reported for experiment 2; assay type: functional, Canis lupus familiaris; summary of the method: as §3
[25] = system: Canis familiaris; test: Left ventricular refractory period was determined by intraduodenal administration of 10 mg/kg (low dose) of compound in anesthetized dogs. Value was reported for experiment 2; assay type: functional, Canis lupus familiaris, Cardiac ventricle; summary of the method: as §4
[26] = system: Canis familiaris; test: Left ventricular refractory period was determined by intraduodenal administration of 30 mg/kg (high dose) of compound in anesthetized dogs. Value was reported for experiment 1; assay type: functional, Canis lupus familiaris, Cardiac ventricle; summary of the method: as §4
[27] = system: Canis familiaris; test: Left ventricular refractory period was determined by intraduodenal administration of 30 mg/kg (high dose) of compound in anesthetized dogs. Value was reported for experiment 2; assay type: functional, Canis lupus familiaris, Cardiac ventricle; summary of the method: as §4
[28] = system: Canis familiaris; test: Mean arterial blood pressure was determined by intraduodenal administration of 10 mg/kg (low dose)of compound in anesthetized dogs. Value was reported for experiment 2; assay type: functional, Canis lupus familiaris
[29] = system: Canis familiaris; test: Mean arterial blood pressure was determined by intraduodenal administration of 30 mg/kg (high dose) of compound in anesthetized dogs. Value was reported for experiment 1; assay type: functional, Canis lupus familiaris
[30] = system: Canis familiaris; test: Mean arterial blood pressure was determined by intraduodenal administration of 10 mg/kg (low dose)of compound in anesthetized dogs. Value was reported for experiment 1; assay type: functional, Canis lupus familiaris
[31] = system: Canis familiaris; test: Mean arterial blood pressure was determined by intraduodenal administration of 30 mg/kg (high dose) of compound in anesthetized dogs. Value was reported for experiment 2; assay type: functional, Canis lupus familiaris
[32] = species on record: Canis familiaris; test: In vitro electrophysiological evaluation in canine cardiac ventricular muscle reported as maximum % change for conduction time(CT) at 0.1-10 uM concentration range; Minimal (<10% decrease or increase in CT).; assay type: functional, Canis lupus familiaris, Muscle tissue; summary of the method: as §1
[33] = species on record: Canis familiaris; test: In vitro electrophysiological evaluation in canine cardiac ventricular muscle reported as maximum % change for conduction time(CT) at 0.1-30 uM concentration range; Minimal (<10% decrease or increase in CT).; assay type: functional, Canis lupus familiaris, Muscle tissue; summary of the method: as §1
[34] = species on record: Canis familiaris; test: In vitro electrophysiological evaluation in canine cardiac ventricular muscle reported as % change for the functional refractory period (FRP) at 10 uM at concentration range of 0.1-10 uM; set-up: species or system Canis lupus familiaris, Muscle tissue; summary of the method: as §1
[35] = species on record: Canis familiaris; test: In vitro electrophysiological evaluation in canine cardiac ventricular muscle reported as % change for the functional refractory period (FRP) at 10 uM at concentration range of 0.1-30 uM; set-up: species or system Canis lupus familiaris, Muscle tissue; summary of the method: as §1
[36] = species on record: Canis familiaris; test: In vitro electrophysiological evaluation in canine cardiac ventricular muscle reported as % change for conduction time(CT) at 10 uM at 0.1-10 uM concentration range; Minimal (<10% decrease or increase in CT).; assay type: functional, Canis lupus familiaris, Muscle tissue
[37] = species on record: Canis familiaris; test: In vitro electrophysiological evaluation in canine cardiac ventricular muscle reported as % change for conduction time(CT) at 10 uM at 0.1-30 uM concentration range; Minimal (<10% decrease or increase in CT).; assay type: functional, Canis lupus familiaris, Muscle tissue
[38] = species on record: Canis familiaris; test: In vitro electrophysiological evaluation in canine cardiac ventricular muscle reported as maximum % change for functional refractory period (FRP) at 0.1-10 uM concentration range; concentration at which it occurred is 1 uM.; set-up: species or system Canis lupus familiaris, Muscle tissue; summary of the method: as §1
[39] = species on record: Canis familiaris; test: In vitro electrophysiological evaluation in canine cardiac ventricular muscle reported as maximum % change for functional refractory period (FRP) at 0.1-30 uM concentration range; concentration at which it occurred is 1 uM.; set-up: species or system Canis lupus familiaris, Muscle tissue; summary of the method: as §1
[40] = species on record: Canis familiaris; test: In vitro electrophysiological evaluation in canine cardiac ventricular muscle reported as maximum % change for functional refractory period (FRP) at 0.1-30 uM concentration range; concentration at which it occurred is 30 uM.; set-up: species or system Canis lupus familiaris, Muscle tissue; summary of the method: as §1
[41] = species on record: Canis familiaris; test: In vitro electrophysiological evaluation in canine cardiac Purkinje fibres reported as percent change Vmax at 10 uM at concentration range of 0.1-30 uM; assay type: functional; details: Canis lupus familiaris, Purkinje fiber; summary of the method: as §2
[42] = species on record: Canis familiaris; test: In vitro electrophysiological evaluation in canine cardiac Purkinje fibres reported as percent change Vmax at 10 uM at concentration range of 0.1-30 uM; Minimal (<10% decrease or increase in V max).; assay type: functional, organism-based; details: Canis lupus familiaris, Purkinje fiber; summary of the method: as §2
[43] = species on record: Canis familiaris; test: In vitro electrophysiological evaluation in canine cardiac occurred is 30 uM; assay type: functional; details: Canis lupus familiaris; Heart
[44] = species on record: Canis familiaris; test: In vitro electrophysiological activity in canine cardiac occurred is 1 uM; assay type: functional, Canis lupus familiaris, Heart
[45] = species on record: Canis familiaris; test: In vitro electrophysiological evaluation in canine cardiac Purkinje fibres reported as % change for action potential duration at 10 uM at 0.1-30 uM concentration range; assay type: functional, Canis lupus familiaris, Purkinje fiber; summary of the method: as §2

## CCOC(=O)C(CC1C(=O)C2CCN1CC2)C(=O)c1ccc(Cl)c(NS(C)(=O)=O)c1.Cl (stereo unspecified)
[1]
  FRP: 12% and 5% and 14%
[2]
  CT: 14%
[3]
  FRP: 5% and -7% and 6%
[4]
  FRP: 10%
[5]
  CT: <10%
[6]
  CT: <10%
[7]
  CT: <10%
[8]
  Vmax: -11% and -10%
[9]
  Vmax: -19% and -21%
[10]
  CT: 12%
[11]
  FRP: 15%
[12]
  APD95: 9%
[13]
  APD95: -4%
[14]
  APD95: 9%
[15]
  APD95: -16%

## Cl.O=C(CCC1C(=O)C2CCN1CC2)c1ccc(Cl)cc1 (stereo unspecified)
[16]
  CT: 4%
[17]
  CT: 14%
[18]
  HR: -21%
[19]
  CT: 5%
[20]
  CT: 13%
[21]
  HR: -18%
[22]
  LV FRP: 15%
[23]
  HR: -13%
[24]
  HR: -15%
[25]
  LV FRP: 12%
[26]
  LV FRP: 15%
[27]
  LV FRP: 6%
[28]
  Mean blood pressure: 18%
[29]
  Mean blood pressure: 0%
[30]
  Mean blood pressure: -5%
[31]
  Mean blood pressure: 23%
[32]
  CT: <10%
[33]
  CT: <10%
[34]
  FRP: 17%
[35]
  FRP: 10%
[36]
  CT: <10%
[37]
  CT: <10%
[38]
  FRP: 22%
[39]
  FRP: 15%
[40]
  FRP: -9%
[41]
  Vmax: -10%
[42]
  Vmax: < 10%
[43]
  Vmax: -26% and -18%
[44]
  APD95: 14% and 12%
[45]
  APD95: 5%
[14]
  APD95: 13%
